Consider five compounds from ChEMBL document CHEMBL1121728, “Synthesis and antitumor activity of an acyclonucleoside derivative of 5-fluorouracil” (1981).

Structures are written as SMILES.

In experiment [1] the test system is L1210. In words: Inhibition against L1210 mouse leukemia cells; No effect. Format: functional. Conditions: read-out: ID50 (the source's name).
The subject of experiment [2] is L1210. Nature of the experiment: Inhibition against L1210 mouse leukemia cells; Inactive. It counts as functional. As to conditions: read-out: ID50 (the source's name).
The subject of experiment [3] is L1210. In words: Inhibition against L1210 mouse leukemia cells. Format: functional. Conditions: read-out: ID50 (the source's name). Summed up: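 Growth inhibition of L1210 mouse leukemia cells in culture, reported as ID50 (molar concentration).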
In experiment [4] the test system is P388. Nature of the experiment: Compound was evaluated for the 7-day percent change in weight of mice infected with P388 leukemia at a dose of 100 […] in b.i.d. x 4 schedule. Format: functional, Mus musculus. The gist of the method:
(§1)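 Male B6D2F₁J mice in groups of five received 10⁶ P388 cells ip on day 0. Compound was then given ip in water on the stated schedule. Body weights were taken on days 1 and 7, and the change is expressed as a percentage. Survival was also recorded as percent increase in life span.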

Experiment [5] concerns P388. Nature of the experiment: Compound was evaluated for the 7-day percent change in weight of mice infected with P388 leukemia at a dose of 100 […] in q.d. 1-4 schedule. It counts as functional, Mus musculus. Summed up: as §1
Experiment [6] relates to P388. Nature of the experiment: Compound was evaluated for the 7-day percent change in weight of mice infected with P388 leukemia at a dose of 120 […] in q.d. 1-9 schedule. It counts as functional, Mus musculus. The gist of the method: as §1
Experiment [7] relates to P388. In words: Compound was evaluated for the 7-day percent change in weight of mice infected with P388 leukemia at a dose of 200 […] in b.i.d. x 4 schedule. Format: functional, Mus musculus. Summed up:
as §1

Experiment [8] concerns P388. Nature of the experiment: Compound was evaluated for the 7-day percent change in weight of mice infected with P388 leukemia at a dose of 200 […] in q.d. 1-4 schedule. It counts as functional, Mus musculus. The gist of the method:
as §1

Experiment [9] has as its system P388. Nature of the experiment: Compound was evaluated for the 7-day percent change in weight of mice infected with P388 leukemia at a dose of 240 […] in q.d. 1-9 schedule. Format: functional, Mus musculus. Summed up:
as §1

Experiment [10] has as its system P388. Nature of the experiment: Compound was evaluated for the 7-day percent change in weight of mice infected with P388 leukemia at a dose of 400 […] in b.i.d. x 4 schedule. It counts as functional, Mus musculus. The gist of the method:
as §1

Experiment [11] has as its system P388. Nature of the experiment: Compound was evaluated for the 7-day percent change in weight of mice infected with P388 leukemia at a dose of 50 […] in b.i.d. x 4 schedule. It counts as functional, Mus musculus. The gist of the method: as §1
For experiment [12], the system named is P388. In words: Compound was evaluated for the 7-day percent change in weight of mice infected with P388 leukemia at a dose of 50 […] in q.d. 1-4 schedule. It counts as functional, Mus musculus. The gist of the method:
as §1

Experiment [13] concerns P388. In words: Percent increase in survival of P388 leukemic mice at a compound dose 400 mg/kg (b.i.d. x 4) or 240 mg/kg (q.d. 1-9) was given intraperitoneally in water. It counts as functional, Mus musculus. The gist of the method: (§2)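 Male B6D2F1J mice, five per group, received 10^6 P388 leukemia cells ip on day 0. Treatment was ip in water on q.d. 1-4, b.i.d. × 4 or q.d. 1-9 schedules. Survival was recorded, and increase in life span (ILS) was calculated relative to untreated controls. Toxicity was judged by weight loss.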

Experiment [14] deals with P388. Nature of the experiment: Compound was evaluated for the median survival time of mice infected with P388 leukemia at a dose of 100 […] in b.i.d. x 4 schedule. Format: functional, Mus musculus. Summed up:
as §2

Experiment [15] deals with P388. In words: Compound was evaluated for the median survival time of mice infected with P388 leukemia at a dose of 100 […] in q.d. 1-4 schedule. Format: functional, Mus musculus. Summed up: as §2
For experiment [16], the system named is P388. In words: Compound was evaluated for the median survival time of mice infected with P388 leukemia at a dose of 120 […] in q.d. 1-9 schedule. Format: functional, Mus musculus. Summed up:
as §2

Experiment [17] deals with P388. In words: Compound was evaluated for the median survival time of mice infected with P388 leukemia at a dose of 200 […] in b.i.d. x 4 schedule. It counts as functional, Mus musculus. Summed up: as §2
Experiment [18] deals with P388. In words: Compound was evaluated for the median survival time of mice infected with P388 leukemia at a dose of 200 […] in q.d. 1-4 schedule. Format: functional, Mus musculus. Summed up: as §2
Experiment [19] concerns P388. Nature of the experiment: Compound was evaluated for the median survival time of mice infected with P388 leukemia at a dose of 240 […] in q.d. 1-9 schedule. It counts as functional, Mus musculus. Summed up: as §2
In experiment [20] the test system is P388. In words: Compound was evaluated for the median survival time of mice infected with P388 leukemia at a dose of 400 […] in b.i.d. x 4 schedule. It counts as functional, Mus musculus. The gist of the method:
as §2

Experiment [21] concerns P388. In words: Compound was evaluated for the median survival time of mice infected with P388 leukemia at a dose of 50 […] in b.i.d. x 4 schedule. Format: functional, Mus musculus. Summed up:
as §2

Experiment [22] has as its system P388. In words: Compound was evaluated for the median survival time of mice infected with P388 leukemia at a dose of 50 […] in q.d. 1-4 schedule. It counts as functional, Mus musculus. The gist of the method:
as §2

Experiment [23] deals with P388. Nature of the experiment: Compound was evaluated for the median survival time of mice infected with P388 leukemia at a dose of 60 […] in q.d. 1-9 schedule. Format: functional, Mus musculus. The gist of the method:
as §2

In experiment [24] the test system is P388. Nature of the experiment: 7-day weight change in mice infected with P388 leukemia at a dose of 60 […] in q.d. 1-9 schedule.
In experiment [25] the test system is P388. In words: Compound was evaluated for the 7-day percent change in weight of mice infected with P388 leukemia at a dose of 20 […] in b.i.d. x 4 schedule. Format: functional, Mus musculus. Summed up:
(§3)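 Groups of five male B6D2F1J mice were inoculated ip with 10^6 P388 cells on day 0. Drugs were given ip in water on q.d. 1-4, b.i.d. × 4 or q.d. 1-9 schedules. Animals were weighed on days 1 and 7, and weight change was expressed as a percentage.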

The subject of experiment [26] is P388. Nature of the experiment: Compound was evaluated for the 7-day percent change in weight of mice infected with P388 leukemia at a dose of 20 […] in q.d. 1-4 schedule. Format: functional, Mus musculus. Summed up:
as §3

Experiment [27] has as its system P388. Nature of the experiment: Compound was evaluated for the 7-day percent change in weight of mice infected with P388 leukemia at a dose of 40 […] in b.i.d. x 4 schedule. Format: functional, Mus musculus. Summed up: as §3
In experiment [28] the test system is P388. In words: Compound was evaluated for the 7-day percent change in weight of mice infected with P388 leukemia at a dose of 40 […] in q.d. 1-4 schedule. It counts as functional, Mus musculus. The gist of the method:
as §3

In experiment [29] the test system is P388. In words: Compound was evaluated for the 7-day percent change in weight of mice infected with P388 leukemia at a dose of 40 […] in q.d. 1-9 schedule. It counts as functional, Mus musculus. The gist of the method: as §3
For experiment [30], the system named is P388. Nature of the experiment: Percent increase in life span against mice infected with P388 leukemia at a dose of 20 […] in q.d. 1-9 schedule. Format: functional, Mus musculus. The gist of the method:
as §2

Experiment [31] relates to P388. In words: Compound was evaluated for the median survival time of mice infected with P388 leukemia at a dose of 20 […] in b.i.d. x 4 schedule. It counts as functional, Mus musculus. The gist of the method:
as §2

The subject of experiment [32] is P388. In words: Compound was evaluated for the median survival time of mice infected with P388 leukemia at a dose of 20 […] in q.d. 1-4 schedule. Format: functional, Mus musculus. Summed up:
as §2

The test system of experiment [33] is P388. Nature of the experiment: Compound was evaluated for the median survival time of mice infected with P388 leukemia at a dose of 20 […] in q.d. 1-9 schedule. It counts as functional, Mus musculus. Summed up:
as §2

For experiment [34], the system named is P388. Nature of the experiment: Compound was evaluated for the median survival time of mice infected with P388 leukemia at a dose of 40 […] in b.i.d. x 4 schedule. It counts as functional, Mus musculus.
Experiment [35] has as its system P388. In words: Compound was evaluated for the median survival time of mice infected with P388 leukemia at a dose of 40 […] in q.d. 1-4 schedule. Format: functional, Mus musculus. Summed up: as §2
For experiment [36], the system named is P388. Nature of the experiment: Compound was evaluated for the median survival time of mice infected with P388 leukemia at a dose of 40 […] in q.d. 1-9 schedule. Format: functional, Mus musculus. The gist of the method: as §2

`O=c1[nH]c(=O)n(COCCO)cc1I`: the IC50 in the experiment on L1210 [1] turned out to be 1 mM.

`Nc1nc(=O)n(COCCO)cc1F`: the IC50 in the experiment with L1210 [2] came out at 100 µM.

In the case of `O=c1[nH]c(=O)n(COCCO)cc1F`, the IC50 in the experiment with L1210 [3] came to 17 µM. Moreover, the Weight change was 4% in the experiment on P388 [4]; 6% in the experiment on P388 [5]; 0% with P388 [6]; 4% with P388 [7]; 6% in the experiment with P388 [8]; 0% in the experiment with P388 [9]. Also, the Weight change amounted to 0% with P388 [10], 5% in the experiment on P388 [11] and 7% in the experiment with P388 [12]. Besides, in the experiment with P388 [13], the Increase came to 75%. The Median survival with P388 [14] was found to be 17 days; with P388 [15], 15 days; with P388 [16], 18 days; with P388 [17], 20 days; with P388 [18], 17 days; with P388 [19] it was 21 days. The Median survival was determined as 21 days in the experiment on P388 [20], 16 days in the experiment with P388 [21], 14 days in the experiment on P388 [22] and 16 days with P388 [23]. Besides, in the experiment on P388 [24], the 7-day weight change is 8%.

Take `O=c1[nH]c(=O)n(COCCO)cc1Br`: in the experiment on L1210 [1], the IC50 was 1 mM.

For `O=c1[nH]cc(F)c(=O)[nH]1` [FLUOROURACIL], in the experiment with L1210 [3], the IC50 is 1 µM. The Weight change is 9% in the experiment with P388 [25]; -5% with P388 [26]; -12% with P388 [27]; -29% in the experiment on P388 [28]; -23% with P388 [29]; -2% in the experiment with P388 [30]. For the same compound, the Median survival with P388 [31] was 19 days; in the experiment on P388 [32], 23 days; in the experiment on P388 [33], 21 days; with P388 [34], 12 days; in the experiment on P388 [35], 10 days; in the experiment on P388 [36] it was 12 days.
